Data published in ChEMBL document CHEMBL4330069, “Boosting the efficacy of anti-MRSA β-lactam antibiotics via an easily accessible, non-cytotoxic and orally bioavailable FtsZ inhibitor” (Eur J Med Chem, 2019).
≈ marks a conversion by molar mass, not a printed value.

Legend:
L929 = test: Cytotoxicity against mouse L929 cells by MTS assay; type: cell-based
How it was run: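 MTS assay on L929 mouse fibroblasts; IC50 reported as the average of three independent measurements.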

Staphylococcus aureus = test: Antibacterial activity against Staphylococcus aureus ATCC 29213 by broth microdilution assay; type: functional
How it was run: (§1)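 Broth microdilution per CLSI guidelines; compounds dissolved in DMSO; single agents tested; growth inhibition read by eye; run in duplicate (table footnote states at least triplicates).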

[1] = Selective index, ratio of IC50 for mouse L929 cells to MIC for Staphylococcus aureus ATCC 29213
How it was run: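 Selectivity index calculated as L929 IC50 (μM) divided by S. aureus MIC (μM).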

Escherichia coli = test: Antibacterial activity against Escherichia coli ATCC 25922 by broth microdilution assay; type: functional; how it was run: as §1

**Q.** Which IC50 (L929) does the source give for `CCCCCCCCN(C)c1ccc(F)c(C(N)=O)c1F` here?
**A.** 92 µM

**Q.** What about the MIC (Staphylococcus aureus) of the same compound?
**A.** 13 µM (≈ 3.88 µg/mL)

**Q.** And the “Selectivity Index” value [1]?
**A.** 7

**Q.** And the MIC (Escherichia coli)?
**A.** > 64 µg/mL

**Q.** For `CCCCCCCCNc1ccc(F)c(C(N)=O)c1F`, which IC50 (L929) is on record?
**A.** > 100 µM

**Q.** And the MIC (Staphylococcus aureus)?
**A.** 50 µM (≈ 14.2 µg/mL)

**Q.** And the “Selectivity Index” value [1]?
**A.** >2

**Q.** What about the MIC (Escherichia coli) of the same compound?
**A.** > 64 µg/mL

**Q.** With `CCCCCCCC(C)Nc1ccc(F)c(C(N)=O)c1F` (stereo unspecified) as the compound, how does the IC50 (L929) read?
**A.** > 100 µM

**Q.** And the MIC (Staphylococcus aureus)?
**A.** 13 µM (≈ 3.88 µg/mL)

**Q.** What about the “Selectivity Index” value [1] of the same compound?
**A.** >8

**Q.** And the MIC (Escherichia coli)?
**A.** > 64 µg/mL

**Q.** What does the source list for `CCCCCCCCCN(C)c1ccc(F)c(/C(N)=N/O)c1F`?
**A.** IC50 (L929): > 100 µM; MIC (Staphylococcus aureus): 13 µM (≈ 4.26 µg/mL); Selectivity Index [1]: >8; MIC (Escherichia coli): > 64 µg/mL

**Q.** With `CCCCCCCCCN(C)c1ccc(F)c(C(N)=O)c1F` as the compound, how does the IC50 (L929) read?
**A.** 60 µM

**Q.** And the MIC (Staphylococcus aureus)?
**A.** 3.1 µM (≈ 0.968 µg/mL)

**Q.** What about the “Selectivity Index” value [1] of the same compound?
**A.** 19

**Q.** And the MIC (Escherichia coli)?
**A.** > 64 µg/mL

**Q.** Which IC50 (L929) does the source give for `CCCCCCCCCN(C)c1ccc(F)c(C(=N)N)c1F` here?
**A.** > 100 µM

**Q.** What about the MIC (Staphylococcus aureus) of the same compound?
**A.** 50 µM (≈ 15.6 µg/mL)

**Q.** What about the “Selectivity Index” value [1] of the same compound?
**A.** >2

**Q.** And the MIC (Escherichia coli)?
**A.** > 64 µg/mL

**Q.** Which results are given for `CCCCCC/C=C\CNc1ccc(F)c(C(N)=O)c1F`?
**A.** IC50 (L929): 99 µM; MIC (Staphylococcus aureus): 25 µM (≈ 7.41 µg/mL); Selectivity Index [1]: 4; MIC (Escherichia coli): > 64 µg/mL

**Q.** Which results are given for `NC(=O)c1c(F)ccc(N(Cc2ccc(Cl)cc2)Cc2ccc(Cl)cc2)c1F`?
**A.** IC50 (L929): > 100 µM; MIC (Staphylococcus aureus): 13 µM (≈ 5.48 µg/mL); Selectivity Index [1]: >8; MIC (Escherichia coli): > 64 µg/mL

**Q.** Which IC50 (L929) does the source give for `CCCCCCCCCNc1ccc(F)c(-c2nnn[nH]2)c1F` here?
**A.** > 100 µM

**Q.** And the MIC (Staphylococcus aureus)?
**A.** 50 µM (≈ 16.2 µg/mL)

**Q.** What about the “Selectivity Index” value [1] of the same compound?
**A.** >2

**Q.** What about the MIC (Escherichia coli) of the same compound?
**A.** > 64 µg/mL
